The values below come from ChEMBL document CHEMBL4613254, “Using the Cancer Dependency Map to Identify the Mechanism of Action of a Cytotoxic Alkenyl Derivative from the Fruit of Choerospondias axillaris” (J Nat Prod, 2020).

Calls of active or inactive are those of the source. No cut-off for these calls is given here. Some results are limits rather than exact numbers.

Assay [1] is described as follows: Growth inhibition of human D283 cells assessed as reduction in cell viability after 48 hrs by SRB assay. The note with it: D283, 48 h. The format is functional. In short, it runs like this: (§1)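 Cells were grown in IMEM with 5% FBS and 25 μg/mL gentamicin at 37 °C and 5% CO2, then seeded at 4,000–6,000 cells/well overnight. DMSO solutions (0.5% v/v final) were added to triplicate wells for 48 h, and time-0 plates were fixed at addition. Fixation was with TCA; for D283, 20% TCA was added straight into the medium. SRB absorbance at 560 nm gave GI50 by non-linear regression.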
On the technique in general: The SRB assay estimates cell density from bound dye.

Assay [2] has as its system A673. Kind of assay: Growth inhibition of human A673 cells assessed as reduction in cell viability after 48 hrs by SRB assay. The format is functional. The note with it: A673, 48 h. In outline: (§2)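 Cells were kept in RPMI-1640 with 5% FBS and 50 μg/mL gentamicin at 37 °C and 5% CO2, and plated at 4,000–6,000 cells/well to adhere overnight. Compounds in DMSO (0.5% v/v final) went to triplicate wells for 48 h. Cells were fixed with 10% TCA, and time-0 plates were fixed at dosing. SRB absorbance was read at 560 nm, with GI50 fitted by non-linear regression for each experiment.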

The nature of assay [3]: Growth inhibition of human SJCRH30 cells assessed as reduction in cell viability after 48 hrs by SRB assay. In kind it is functional. In outline: as §2
In assay [4] the test system is Hep293TT. The assay can be described thus: Growth inhibition of human Hep293TT cells assessed as reduction in cell viability after 48 hrs by SRB assay. The format is functional. In short, it runs like this:
as §2

Assay [5] deals with Daoy. The assay can be described thus: Growth inhibition of human DaOY cells assessed as reduction in cell viability up to 10 uM after 48 hrs by SRB assay. In kind it is functional, cell-based. In outline:
as §1

The test system of assay [6] is SK-ES1. Kind of assay: Growth inhibition of human SK-ES-1 cells assessed as reduction in cell viability after 48 hrs by SRB assay. The format is functional. The note with it: SK-ES1, 48 h. In outline: as §2
Assay [7] has as its system D341 cell line. Kind of assay: Growth inhibition of human D341 cells assessed as reduction in cell viability after 48 hrs by SRB assay. The format is functional. The note with it: D341, 48 h. In short, it runs like this: as §1
The target in assay [8] is T1, Monocarboxylate transporter 1 (Homo sapiens) (UniProt P53985).
T1 sequence (whole entry): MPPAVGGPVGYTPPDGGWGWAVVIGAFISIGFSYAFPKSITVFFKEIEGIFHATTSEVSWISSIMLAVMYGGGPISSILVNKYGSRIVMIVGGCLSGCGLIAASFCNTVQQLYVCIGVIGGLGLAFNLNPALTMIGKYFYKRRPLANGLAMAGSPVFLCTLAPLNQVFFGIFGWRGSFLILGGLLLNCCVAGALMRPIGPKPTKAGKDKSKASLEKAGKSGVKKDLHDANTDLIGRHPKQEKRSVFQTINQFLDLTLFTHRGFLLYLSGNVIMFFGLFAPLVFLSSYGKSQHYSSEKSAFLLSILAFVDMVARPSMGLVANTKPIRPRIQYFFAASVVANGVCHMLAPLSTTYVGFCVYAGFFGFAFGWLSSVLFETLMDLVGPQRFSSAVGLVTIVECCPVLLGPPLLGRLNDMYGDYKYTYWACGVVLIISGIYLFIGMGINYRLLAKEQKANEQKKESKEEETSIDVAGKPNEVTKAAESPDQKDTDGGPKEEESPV
The assay can be described thus: Inhibition of MCT1 in human A673 cells assessed as reduction in BrPA-induced cytotoxicity at 10 nM by SRB assay. In kind it is cell-based. In short, it runs like this: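 A-673 cells were grown in RPMI-1640 with 5% FBS. Test compound or AZD3965 was added 1 h before BrPA, with DMSO as the vehicle control. Viability was read by SRB staining after TCA fixation, with absorbance at 560 nm.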

The test system of assay [9] is HCC1806. The assay can be described thus: Growth inhibition of human HCC1806 cells assessed as reduction in cell viability up to 10 uM after 48 hrs by SRB assay. The format is functional, cell-based. In outline: as §2
Assay [10] has as its system A673. The assay can be described thus: Growth inhibition of human A673 cells assessed as reduction in cell viability up to 10 uM after 48 hrs by SRB assay. The format is functional, cell-based. In outline: as §2
Assay [11] deals with HeLa. The assay can be described thus: Cytotoxicity against human HeLa cells assessed as reduction in cell viability. The format is functional, cell-based.
For assay [12], the system named is A2780. Kind of assay: Cytotoxicity against human A2780 cells assessed as reduction in cell viability. The format is functional, cell-based.
Assay [13] concerns HCT-15. Kind of assay: Cytotoxicity against human HCT15 cells assessed as reduction in cell viability. In kind it is functional, cell-based.

The GI50 is the concentration giving 50% growth inhibition. As for `CCCC/C=C\CCCCCCCCC[C@H](O)Cc1cc(O)ccc1O`, the GI50 in assay [1] turned out to be 80 nM; in assay [2] it was 160 nM; in [3], 170 nM; in assay [4], 1020 nM.

Take `CCCC/C=C\CCCCCCCCCCC[C@H](O)Cc1cc(O)ccc1O`: the GI50 in [1] was found to be 240 nM; in assay [2], 320 nM; in assay [3], 120 nM; in [4] it was 700 nM.

`CCCC/C=C\CCCCCCCCCCC[C@H](O)C[C@]1(O)CC(=O)C=C[C@H]1O`: the GI50 in [1] was 400 nM; in assay [2], 580 nM; in assay [3] it was 180 nM; in assay [4] it was 390 nM.

`CCCC/C=C\CCCCCCCCCCCc1cc2cc(O)ccc2o1`: the GI50 in assay [1] was 70 nM; in assay [2], 190 nM; in [3], more than 10000 nM; in assay [6], 120 nM; in assay [7] it was 20 nM; in assay [4], more than 10000 nM. Besides, the “growth inhibition (GI)” value in [5] and in assay [9] was “inactive” throughout. For the same molecule, in [8], the inhibition entry was “Active”.

On to `Cc1[nH]nc(C(F)(F)F)c1Cc1sc2c(c1C(=O)N1C[C@](C)(O)CO1)c(=O)n(C)c(=O)n2C(C)C`, for which the inhibition result in assay [8] was “Active”. The “growth inhibition (GI)” value in assay [10] is “inactive”.

In general, IC50 refers to the concentration needed to halve the response being measured. For the molecule `CCCC/C=C\CCCCCCCCCCC[C@@H]1C[C@]2(O)CC(=O)C[C@H](O1)[C@@H]2O`, the IC50 in assay [11], in [12] and in assay [13] was 3 to 30 µM throughout.

`CCCC/C=C\CCCCCCCCC[C@H](O)C[C@]1(O)CC(=O)C=C[C@H]1O`: the GI50 in [1] was 410 nM; in assay [2] it was 650 nM; in [3] it was 240 nM; in [4], 500 nM.
